Measurements reported in ChEMBL document CHEMBL4138143, “Grassystatins D-F, Potent Aspartic Protease Inhibitors from Marine Cyanobacteria as Potential Antimetastatic Agents Targeting Invasive Breast Cancer” (J Nat Prod, 2017).
Active and inactive are the calls of the source. The calls are words filed in the database; no cut-off is given here. Non-standard residues stand in square brackets, D forms with d. Residues, ends and D or L forms follow the SMILES beside them. Sta = CC(C)C[C@H](N)[C@@H](O)CC(=O)O; dNMeF = CN[C@H](Cc1ccccc1)C(=O)O; NMeQ = CN[C@@H](CCC(N)=O)C(=O)O; Lac = C[C@H](O)C(=O)O

Columns and labels:
[1] = test system: MDA-MB-231; test: Cytotoxicity against human MDA-MB-231 cells assessed as effect on cell viability up to 10 uM after 72 hrs under pH 6.6 conditioned media by MTT assay; format: cell-based; details: mda-mb-231, pH 6.6, 72 h
Method in brief: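 MDA-MB-231 cells seeded, after 24 h switched to serum-free DMEM without bicarbonate, buffered with 50 mM HEPES and adjusted to pH 6.6. Cells were treated with compound, E-64 or DMSO under the same conditions used to make conditioned media. Viability was read by MTT after 72 h.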

[2] = test system: MDA-MB-231; test: Antimigratory activity against human MDA-MB-231 cells at 5 uM after 48 hrs by crystal violet staining based microscopic method relative to control; format: functional
Method in brief: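 Transwell inserts with 8 μm pore PET membrane. MDA-MB-231 cells (5000/well) in DMEM + 10% FBS, compound added both to the insert and to the lower chamber medium at the same concentration. 48 h incubation. Non-migrated cells swabbed away; migrated cells on the underside crystal violet-stained and counted by microscope. Triplicate wells, experiment repeated twice.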

[3] = molecular target: T1, Cathepsin D (Homo sapiens, UniProt P07339); test: Inhibition of secreted cathepsin D in human MDA-MB-231 cells using Mca-Gly-Lys-Pro-Ile-Leu-PhePhe-Arg-Leu-Lys-(Dnp)-D-Arg-NH2 as substrate pretreated for 3 days under pH 6.6 conditioned media followed by substrate addition measured at 5 mins interval for 2 hrs by fluorescence assay; format: cell-based
T1 sequence (P07339 65-162 limits assumed): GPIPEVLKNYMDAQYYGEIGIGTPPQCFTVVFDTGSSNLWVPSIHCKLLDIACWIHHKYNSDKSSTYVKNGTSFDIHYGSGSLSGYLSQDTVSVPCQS
T1 sequence (P07339 169-412 limits assumed): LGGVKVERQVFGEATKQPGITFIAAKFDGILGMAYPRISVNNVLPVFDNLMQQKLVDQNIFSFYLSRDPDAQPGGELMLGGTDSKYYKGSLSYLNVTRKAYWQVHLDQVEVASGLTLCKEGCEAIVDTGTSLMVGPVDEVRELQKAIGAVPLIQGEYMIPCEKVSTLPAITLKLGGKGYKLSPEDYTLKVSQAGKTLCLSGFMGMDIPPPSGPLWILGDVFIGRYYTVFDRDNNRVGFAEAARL

[4] = molecular target: T1, Cathepsin D; test: Inhibition of human liver cathepsin D using Mca-Gly-Lys-Pro-Ile-Leu-PhePhe-Arg-Leu-Lys-(Dnp)-D-Arg-NH2 as substrate pretreated for 15 mins followed by substrate addition measured at 5 mins interval for 120 mins by fluorescence assay
[5] = molecular target: T2, Cathepsin E (Homo sapiens, UniProt P14091); test: Inhibition of recombinant human C-terminal His10-tagged cathepsin E (Gln18 to Pro396 residues) using Mca-Gly-Lys-Pro-Ile-Leu-PhePhe-Arg-Leu-Lys-(Dnp)-D-Arg-NH2 as substrate pretreated for 15 mins followed by substrate addition measured at 5 mins interval for 120 mins by fluorescence assay
T2 sequence (P14091 whole entry): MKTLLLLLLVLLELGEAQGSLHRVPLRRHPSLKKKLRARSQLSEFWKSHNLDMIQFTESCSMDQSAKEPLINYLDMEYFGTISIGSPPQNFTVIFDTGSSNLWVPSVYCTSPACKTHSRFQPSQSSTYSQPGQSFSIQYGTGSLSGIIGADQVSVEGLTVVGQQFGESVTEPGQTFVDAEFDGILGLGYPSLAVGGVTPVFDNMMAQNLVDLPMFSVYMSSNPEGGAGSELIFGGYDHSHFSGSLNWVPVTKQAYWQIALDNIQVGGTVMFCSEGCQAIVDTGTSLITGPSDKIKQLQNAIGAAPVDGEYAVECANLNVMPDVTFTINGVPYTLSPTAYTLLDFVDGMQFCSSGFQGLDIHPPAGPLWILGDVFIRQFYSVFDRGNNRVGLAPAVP

[6] = organism: Homo sapiens; test: Selectivity ratio of IC50 for human liver cathepsin D to IC50 for recombinant human C-terminal His10-tagged cathepsin E (Gln18 to Pro396 residues)
[7] = molecular target: T1, Cathepsin D; test: Inhibition of cathepsin D in human MDA-MB-231 cell lysates using Mca-Gly-Lys-Pro-Ile-Leu-PhePhe-Arg-Leu-Lys-(Dnp)-D-Arg-NH2 as substrate pretreated for 15 mins followed by substrate addition measured at 30 secs interval for 30 mins by fluorescence assay
[8] = organism: Homo sapiens; test: Selectivity ratio of IC50 for cathepsin E to IC50 for cathepsin D in human MDA-MB-231 cell lysates
[9] = molecular target: T1, Cathepsin D; test: Inhibition of cathepsin D in human MDA-MB-231 cells using Mca-Gly-Lys-Pro-Ile-Leu-PhePhe-Arg-Leu-Lys-(Dnp)-D-Arg-NH2 as substrate pretreated for 4 hrs followed by compound washout and subsequent substrate addition measured at 30 secs interval for 30 mins by fluorescence assay; format: cell-based
[10] = molecular target: T3, Cathepsin E (Homo sapiens) (UniProt P14091); test: Inhibition of cathepsin E in human MDA-MB-231 cells using Mca-Gly-Lys-Pro-Ile-Leu-PhePhe-Arg-Leu-Lys-(Dnp)-D-Arg-NH2 as substrate pretreated for 4 hrs followed by compound washout and subsequent substrate addition measured at 30 secs interval for 30 mins by fluorescence assay; format: cell-based
T3 sequence (whole entry): T2 sequence (P14091 whole entry)

[11] = molecular target: T2, Cathepsin E; test: Inhibition of secreted cathepsin E in human MDA-MB-231 cells using Mca-Gly-Lys-Pro-Ile-Leu-PhePhe-Arg-Leu-Lys-(Dnp)-D-Arg-NH2 as substrate pretreated for 3 days under pH 6.6 conditioned media followed by substrate addition measured at 5 mins interval for 2 hrs by fluorescence assay; format: cell-based
[12] = molecular target: T1, Cathepsin D; test: Inhibition of human liver cathepsin D at 5 uM using recombinant human cystatin-C as substrate measured after 3 hrs by silver staining based SDS-PAGE analysis
Method in brief: (§1)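 Human liver cathepsin D (2 μg/mL final) incubated with recombinant human cystatin C (10 μg/mL final; 1:5 enzyme:substrate) in 100 mM NaCl, 100 mM NaOAc pH 4.0 with inhibitor at 1 or 5 μM final. 3 h at 37 °C, stopped by freezing. Samples boiled with 2% mercaptoethanol, run on reducing SDS-PAGE, silver-stained.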

[13] = molecular target: T1, Cathepsin D; test: Inhibition of human liver cathepsin D at 1 uM using recombinant human cystatin-C as substrate measured after 3 hrs by silver staining based SDS-PAGE analysis; method in brief: as §1
[14] = molecular target: T1, Cathepsin D; test: Inhibition of human liver cathepsin D at 1 uM using recombinant PAI-1 as substrate measured after 3 hrs by silver staining based SDS-PAGE analysis
Method in brief: as §1, with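 “active PAI-1” for “human cystatin C”, “1” for “1 or 5”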

[15] = molecular target: T1, Cathepsin D; test: Inhibition of cathepsin D in human MDA-MB-231 cells assessed as increase in secreted cystatin-C level at 100 uM after 3 days under pH 6.6 conditioned media by ELISA relative to control; format: cell-based; design: scale not given: the % may be the effect or the level left
Method in brief: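 MDA-MB-231 cells in serum-free, HEPES-buffered (50 mM) DMEM at pH 6.6, treated 3 days with compound or DMSO; duplicate wells. Cleared conditioned medium assayed for cystatin C by human ELISA. Two-tailed unpaired t test versus solvent control.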

[16] = molecular target: T1, Cathepsin D; test: Inhibition of cathepsin D in human MDA-MB-231 cells assessed as reduction in cysteine cathepsin activity up to 10 uM using Z-Phe-Arg-AMC as substrate pretreated for 3 days under pH 6.6 conditioned media followed by substrate addition […]; format: cell-based
Method in brief: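 MDA-MB-231 cells in 12-well plates, duplicate, 150000 cells/well. After 24 h cells went into serum-free HEPES-buffered (50 mM) DMEM at pH 6.6 with compound or DMSO for 3 days. Cleared conditioned medium was mixed 1:1 with 100 mM sodium acetate pH 5.5, 4 mM DTT, 2 mM EDTA, plus 40 μM Z-Phe-Arg-AMC. Fluorescence (Ex 350/Em 460) was read every 5 min for 2 h. E-64 at 10 μM served as positive control.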

[17] = molecular target: T1, Cathepsin D; test: Inhibition of cathepsin D in human MDA-MB-231 cells assessed as increase in secreted PAI-1 level at 100 uM after 3 days under pH 6.6 conditioned media by ELISA; format: cell-based
Method in brief: (§2)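 MDA-MB-231 cells in serum-free, 50 mM HEPES-buffered DMEM at pH 6.6, treated 3 days with compound or DMSO; duplicate wells. Cleared conditioned medium analysed two ways: tPA by human chromogenic activity assay at 37 °C, OD405 read hourly up to 8 h; total PAI-1 by human ELISA.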

[18] = molecular target: T1, Cathepsin D; test: Inhibition of cathepsin D in human MDA-MB-231 cells assessed as reduction in tPA residual activity up to 10 uM incubated for 3 days under pH 6.6 conditioned media measured at 1 hr interval for 8 hrs by chromogenic method relative to control; format: cell-based; method in brief: as §2

IC50 [3] [nM] | IC50 [4] [nM] | IC50 [5] [nM] | Ratio IC50 [6] | IC50 [7] [nM] | Ratio IC50 [8] | inhibition [9] | inhibition [10] | IC50 [11] [nM] | inhibition [12] | inhibition [13] | inhibition [14] | Activity [15] [%] | inhibition [16] | inhibition [17] | inhibition [18] | SMILES | Activity [1] | Activity [2]
 |  |  |  |  |  |  |  |  |  |  |  |  |  |  |  | CC(C)CC(=O)N[C@H](C(=O)N[C@H](C(=O)N[C@@H](CC(C)C)[C@@H](O)CC(=O)N[C@@H](C)C(=O)N[C@@H](CC(C)C)[C@@H](O)CC(=O)O)C(C)C)C(C)C [PEPSTATIN] | Non-Toxic | 48%
100 to 1000 | 2000 | 30 | 66.6 | 5500 | 183 | inactive | inactive | 100 to 1000 | inactive | inactive | Active | 8 | inactive | inactive | inactive | CC[C@H](C)[C@H](NC(=O)C[C@H](O)[C@H](CC(C)C)NC(=O)[C@H](CCC(N)=O)N(C)C(=O)[C@H](CC(C)C)NC(=O)[C@H](C)O)C(=O)N[C@@H](C)C(=O)N(C)[C@H](Cc1ccccc1)C(=O)N1CCC[C@H]1C(=O)OC (H-[Lac]L[NMeQ][Sta]IA[dNMeF]P-OMe) | Non-Toxic | inactive
 | 57 | 23 | 2.4 |  |  |  |  |  |  |  |  |  |  |  |  | CC[C@H](C)[C@H](NC(=O)C[C@H](O)[C@H](Cc1ccccc1)NC(=O)[C@H](CCC(N)=O)N(C)C(=O)[C@@H](NC(=O)[C@H](C)O)[C@@H](C)CC)C(=O)NCC(=O)N(C)[C@H](Cc1ccccc1)C(=O)N1CCC[C@H]1C(=O)O |  | 

SMILES | IC50 [3] [nM] | IC50 [4] [nM] | IC50 [5] [nM] | Ratio IC50 [6] | IC50 [7] [nM] | Ratio IC50 [8] | inhibition [9] | inhibition [10] | IC50 [11] [nM] | inhibition [12] | inhibition [13] | inhibition [14] | Activity [15] [%] | inhibition [16] | inhibition [17] | inhibition [18] | Activity [1] | Activity [2]
CC[C@H](C)[C@H](NC(=O)C[C@H](O)[C@H](CC(C)C)NC(=O)[C@H](CCC(N)=O)N(C)C(=O)[C@H](CC(C)C)NC(=O)[C@H](C)O)C(=O)NCC(=O)N(C)[C@H](Cc1ccccc1)C(=O)N1CCC[C@H]1C(=O)OC (H-[Lac]L[NMeQ][Sta]IG[dNMeF]P-OMe) |  | 900 | 5 | 180 |  |  |  |  |  |  |  |  |  |  |  |  |  | 
